Consider eight molecules from ChEMBL document CHEMBL1153264, “(1,2,3-Triazol-4-yl)benzenamines: synthesis and activity against VEGF receptors 1 and 2” (Bioorg Med Chem Lett, 2009).

The target of assay [1] is Cyclin-dependent kinase 1 (Homo sapiens) (UniProt P06493). As to the kind of experiment: Inhibition of Cdk1 at 10 uM.
For assay [2], the target named is Receptor-type tyrosine-protein kinase FLT3 (Homo sapiens) (UniProt P36888). As to the kind of experiment: Inhibition of Flt3 at 10 uM.
Assay [3] has as its target Serine/threonine-protein kinase PLK1 (Homo sapiens) (UniProt P53350). As to the kind of experiment: Inhibition of Plk1 at 10 uM.
The target of assay [4] is Fibroblast growth factor receptor 1 (Homo sapiens) (UniProt P11362). The experiment in a line: Inhibition of FGFR1 at 10 uM.
A short description of assay [5]: Inhibition of PKA at 10 uM.
The target of assay [6] is Epidermal growth factor receptor (Homo sapiens) (UniProt P00533). The experiment in a line: Inhibition of EGFR at 10 uM.
In assay [7] the target is Insulin receptor (Homo sapiens) (UniProt P06213). The experiment in a line: Inhibition of IR at 10 uM.
For assay [8], the target named is Glycogen synthase kinase-3 beta (Homo sapiens) (UniProt P49841). As to the kind of experiment: Inhibition of GSK3-beta at 10 uM.
In assay [9] the target is Hepatocyte growth factor receptor (Homo sapiens) (UniProt P08581). As to the kind of experiment: Inhibition of c-Met at 10 uM.
Assay [10] addresses Cyclin-dependent kinase 2 (Homo sapiens) (UniProt P24941). As to the kind of experiment: Inhibition of Cdk2 at 10 uM.
Assay [11] concerns the target Aurora kinase B (Homo sapiens) (UniProt Q96GD4). As to the kind of experiment: Inhibition of Aurora B at 10 uM.
The target in assay [12] is T1, Vascular endothelial growth factor receptor 2 (Homo sapiens, UniProt P35968). As to the kind of experiment: Inhibition of VEGFR2 by HTRF assay in presence of 2 uM ATP. The procedure, abridged:
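HTRF kinase assay with KDR enzyme (3–4 ng) and biotinylated pGAT substrate. ATP added to start, 45 min at RT. Stopped with EDTA/KF buffer plus Eu-cryptate anti-phosphotyrosine antibody, 2 h RT, then HTRF read. IC50 from 10-point log concentration curves, mean of at least two duplicate runs.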
In general terms: TR-FRET usually uses a lanthanide donor and a delayed reading to cut background.

For assay [13], the target named is T2, Aurora kinase A (Homo sapiens) (UniProt O14965).
T2 sequence (whole entry): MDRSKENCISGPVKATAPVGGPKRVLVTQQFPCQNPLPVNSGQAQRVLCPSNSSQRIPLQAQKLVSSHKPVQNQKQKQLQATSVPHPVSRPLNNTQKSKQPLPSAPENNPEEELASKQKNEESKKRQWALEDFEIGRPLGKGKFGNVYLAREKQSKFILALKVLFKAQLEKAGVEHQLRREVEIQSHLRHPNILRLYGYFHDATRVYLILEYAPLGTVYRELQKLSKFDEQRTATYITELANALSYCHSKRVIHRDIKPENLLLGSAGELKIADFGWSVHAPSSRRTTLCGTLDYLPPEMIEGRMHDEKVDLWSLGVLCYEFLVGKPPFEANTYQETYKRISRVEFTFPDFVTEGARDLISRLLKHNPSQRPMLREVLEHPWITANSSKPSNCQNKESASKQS
As to the kind of experiment: Inhibition of Aurora A at 10 uM.

Assay [14] concerns the target Proto-oncogene tyrosine-protein kinase Src (Homo sapiens) (UniProt P12931). The experiment in a line: Inhibition of Src at 10 uM.
Assay [15] addresses Receptor tyrosine-protein kinase erbB-2 (Homo sapiens) (UniProt P04626). The experiment in a line: Inhibition of ErbB2 at 10 uM.
In assay [16] the target is T1, Vascular endothelial growth factor receptor 2. The experiment in a line: Inhibition of VEGF-induced phosphorylation of VEGFR2 by cell-based ELISA.
Assay [17] concerns the target Insulin-like growth factor 1 receptor (Homo sapiens) (UniProt P08069). The experiment in a line: Inhibition of IGF1R at 10 uM.
Assay [18] in a line: Inhibition of Bcr-Abl T315 mutant at 10 uM.
In assay [19] the target is Macrophage-stimulating protein receptor (Homo sapiens) (UniProt Q04912). The experiment in a line: Inhibition of Ron at 10 uM.
Assay [20] concerns the target Vascular endothelial growth factor receptor 1 (Homo sapiens, UniProt P17948). The experiment in a line: Inhibition of VEGFR1 by HTRF assay.
For assay [21], the target named is Bcr/Abl fusion protein (Homo sapiens) (UniProt P00519+P11274). The experiment in a line: Inhibition of Bcr-Abl at 10 uM. The class given is protein assay.

Broadly, the inhibition is how much of the control response was suppressed. High values mean a strong effect, low ones a weak effect. Usually IC50 stands for the point on the concentration scale where inhibition reaches its midpoint.

Chain of Cyclin-dependent kinase 1 (Homo sapiens) (P06493 whole entry, looked up): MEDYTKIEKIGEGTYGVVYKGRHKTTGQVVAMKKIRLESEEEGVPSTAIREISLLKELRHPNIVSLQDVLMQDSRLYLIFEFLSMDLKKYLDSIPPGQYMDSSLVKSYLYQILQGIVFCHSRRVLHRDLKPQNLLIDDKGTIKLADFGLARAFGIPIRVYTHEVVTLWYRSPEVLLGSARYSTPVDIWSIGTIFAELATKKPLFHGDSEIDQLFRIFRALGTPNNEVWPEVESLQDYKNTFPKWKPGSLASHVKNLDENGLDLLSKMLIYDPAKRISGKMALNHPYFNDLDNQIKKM
Chain of Receptor-type tyrosine-protein kinase FLT3 (Homo sapiens) (P36888 whole entry): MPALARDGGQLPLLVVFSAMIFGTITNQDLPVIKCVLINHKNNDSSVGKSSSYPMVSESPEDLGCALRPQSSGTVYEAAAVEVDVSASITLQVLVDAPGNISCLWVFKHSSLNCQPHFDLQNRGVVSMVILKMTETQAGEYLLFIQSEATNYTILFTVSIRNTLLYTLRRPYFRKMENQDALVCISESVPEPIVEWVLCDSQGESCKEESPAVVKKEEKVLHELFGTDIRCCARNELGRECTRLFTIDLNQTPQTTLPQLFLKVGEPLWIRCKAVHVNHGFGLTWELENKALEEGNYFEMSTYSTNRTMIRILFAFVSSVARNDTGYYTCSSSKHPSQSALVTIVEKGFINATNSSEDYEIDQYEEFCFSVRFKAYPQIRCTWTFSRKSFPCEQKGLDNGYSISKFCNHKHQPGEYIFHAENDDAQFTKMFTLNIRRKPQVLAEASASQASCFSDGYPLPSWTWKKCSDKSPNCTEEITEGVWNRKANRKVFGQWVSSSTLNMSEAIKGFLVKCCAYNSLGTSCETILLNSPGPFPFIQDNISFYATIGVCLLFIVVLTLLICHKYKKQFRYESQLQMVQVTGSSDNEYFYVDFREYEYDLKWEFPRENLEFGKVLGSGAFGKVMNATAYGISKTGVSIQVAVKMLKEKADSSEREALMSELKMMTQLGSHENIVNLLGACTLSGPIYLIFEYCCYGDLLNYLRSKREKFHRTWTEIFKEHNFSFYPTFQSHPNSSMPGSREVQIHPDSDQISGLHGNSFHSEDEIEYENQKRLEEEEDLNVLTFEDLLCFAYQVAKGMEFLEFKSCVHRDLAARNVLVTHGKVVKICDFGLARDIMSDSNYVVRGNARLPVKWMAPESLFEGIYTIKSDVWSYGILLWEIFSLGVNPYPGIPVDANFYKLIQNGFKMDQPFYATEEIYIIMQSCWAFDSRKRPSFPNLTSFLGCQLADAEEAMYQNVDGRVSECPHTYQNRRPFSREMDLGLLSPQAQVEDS
Chain of Epidermal growth factor receptor (Homo sapiens) (P00533 whole entry): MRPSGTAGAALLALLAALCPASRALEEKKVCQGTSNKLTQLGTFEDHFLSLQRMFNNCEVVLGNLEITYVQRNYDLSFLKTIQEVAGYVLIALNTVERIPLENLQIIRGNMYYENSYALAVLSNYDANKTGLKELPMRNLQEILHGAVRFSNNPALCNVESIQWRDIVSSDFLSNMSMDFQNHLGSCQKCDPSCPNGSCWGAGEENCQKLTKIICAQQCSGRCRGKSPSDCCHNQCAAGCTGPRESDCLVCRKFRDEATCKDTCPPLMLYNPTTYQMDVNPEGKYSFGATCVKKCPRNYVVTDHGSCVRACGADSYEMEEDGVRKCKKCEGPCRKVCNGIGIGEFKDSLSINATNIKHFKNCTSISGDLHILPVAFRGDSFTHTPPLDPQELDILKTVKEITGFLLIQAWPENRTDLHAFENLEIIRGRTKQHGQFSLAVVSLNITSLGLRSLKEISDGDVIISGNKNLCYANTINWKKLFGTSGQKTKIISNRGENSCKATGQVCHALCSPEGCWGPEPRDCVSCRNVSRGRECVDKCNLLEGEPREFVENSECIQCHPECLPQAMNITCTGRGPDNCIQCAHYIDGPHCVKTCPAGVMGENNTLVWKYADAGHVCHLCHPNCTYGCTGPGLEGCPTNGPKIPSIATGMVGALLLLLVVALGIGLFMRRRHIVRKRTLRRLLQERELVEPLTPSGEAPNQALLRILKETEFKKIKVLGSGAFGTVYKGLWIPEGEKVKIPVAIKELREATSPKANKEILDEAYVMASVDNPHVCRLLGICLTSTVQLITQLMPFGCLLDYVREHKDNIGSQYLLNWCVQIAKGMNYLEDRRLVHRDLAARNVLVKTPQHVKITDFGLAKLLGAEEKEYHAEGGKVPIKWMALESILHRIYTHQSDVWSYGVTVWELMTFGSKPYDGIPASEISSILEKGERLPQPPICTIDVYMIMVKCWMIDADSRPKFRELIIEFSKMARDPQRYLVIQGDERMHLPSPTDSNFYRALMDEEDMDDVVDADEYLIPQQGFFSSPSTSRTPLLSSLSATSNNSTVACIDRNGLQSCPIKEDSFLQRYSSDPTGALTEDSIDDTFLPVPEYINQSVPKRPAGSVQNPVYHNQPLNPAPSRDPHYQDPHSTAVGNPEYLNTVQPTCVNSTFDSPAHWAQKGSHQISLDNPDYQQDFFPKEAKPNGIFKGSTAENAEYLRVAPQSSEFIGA
Chain of Aurora kinase B (Homo sapiens) (Q96GD4 whole entry): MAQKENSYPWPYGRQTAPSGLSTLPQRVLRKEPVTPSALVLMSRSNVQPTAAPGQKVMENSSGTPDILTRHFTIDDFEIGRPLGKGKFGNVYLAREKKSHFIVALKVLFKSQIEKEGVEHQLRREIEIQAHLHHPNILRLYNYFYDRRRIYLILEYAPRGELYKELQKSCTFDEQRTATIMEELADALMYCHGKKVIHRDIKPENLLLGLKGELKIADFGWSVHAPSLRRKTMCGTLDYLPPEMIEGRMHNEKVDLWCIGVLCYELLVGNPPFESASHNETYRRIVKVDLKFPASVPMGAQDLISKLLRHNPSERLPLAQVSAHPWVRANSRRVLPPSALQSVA
Chain of Serine/threonine-protein kinase PLK1 (Homo sapiens) (P53350 whole entry): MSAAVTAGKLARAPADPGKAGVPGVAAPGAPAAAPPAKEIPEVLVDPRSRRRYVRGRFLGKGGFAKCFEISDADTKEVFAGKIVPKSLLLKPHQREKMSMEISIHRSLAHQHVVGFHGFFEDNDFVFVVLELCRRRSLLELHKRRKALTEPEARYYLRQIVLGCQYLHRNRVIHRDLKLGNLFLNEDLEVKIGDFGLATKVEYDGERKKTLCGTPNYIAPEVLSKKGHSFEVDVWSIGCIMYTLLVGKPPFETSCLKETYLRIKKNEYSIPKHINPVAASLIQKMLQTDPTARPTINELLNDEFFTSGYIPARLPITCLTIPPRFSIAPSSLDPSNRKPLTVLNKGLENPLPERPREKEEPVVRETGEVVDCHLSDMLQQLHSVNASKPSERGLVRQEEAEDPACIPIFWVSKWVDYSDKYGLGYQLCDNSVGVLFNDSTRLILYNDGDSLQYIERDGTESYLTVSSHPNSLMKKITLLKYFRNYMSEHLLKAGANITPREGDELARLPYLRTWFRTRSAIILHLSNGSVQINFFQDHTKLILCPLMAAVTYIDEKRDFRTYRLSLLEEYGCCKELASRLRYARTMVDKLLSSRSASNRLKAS
Chain of Macrophage-stimulating protein receptor (Homo sapiens) (Q04912 25-304 limits assumed): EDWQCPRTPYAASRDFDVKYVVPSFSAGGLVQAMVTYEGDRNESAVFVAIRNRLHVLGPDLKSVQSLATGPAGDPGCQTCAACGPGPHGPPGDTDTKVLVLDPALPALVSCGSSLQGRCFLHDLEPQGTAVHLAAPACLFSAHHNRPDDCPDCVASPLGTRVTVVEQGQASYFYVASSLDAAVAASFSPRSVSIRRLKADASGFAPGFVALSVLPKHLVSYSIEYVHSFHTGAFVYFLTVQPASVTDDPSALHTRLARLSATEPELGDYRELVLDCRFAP
Chain of Macrophage-stimulating protein receptor (Homo sapiens) (Q04912 310-1400 limits assumed): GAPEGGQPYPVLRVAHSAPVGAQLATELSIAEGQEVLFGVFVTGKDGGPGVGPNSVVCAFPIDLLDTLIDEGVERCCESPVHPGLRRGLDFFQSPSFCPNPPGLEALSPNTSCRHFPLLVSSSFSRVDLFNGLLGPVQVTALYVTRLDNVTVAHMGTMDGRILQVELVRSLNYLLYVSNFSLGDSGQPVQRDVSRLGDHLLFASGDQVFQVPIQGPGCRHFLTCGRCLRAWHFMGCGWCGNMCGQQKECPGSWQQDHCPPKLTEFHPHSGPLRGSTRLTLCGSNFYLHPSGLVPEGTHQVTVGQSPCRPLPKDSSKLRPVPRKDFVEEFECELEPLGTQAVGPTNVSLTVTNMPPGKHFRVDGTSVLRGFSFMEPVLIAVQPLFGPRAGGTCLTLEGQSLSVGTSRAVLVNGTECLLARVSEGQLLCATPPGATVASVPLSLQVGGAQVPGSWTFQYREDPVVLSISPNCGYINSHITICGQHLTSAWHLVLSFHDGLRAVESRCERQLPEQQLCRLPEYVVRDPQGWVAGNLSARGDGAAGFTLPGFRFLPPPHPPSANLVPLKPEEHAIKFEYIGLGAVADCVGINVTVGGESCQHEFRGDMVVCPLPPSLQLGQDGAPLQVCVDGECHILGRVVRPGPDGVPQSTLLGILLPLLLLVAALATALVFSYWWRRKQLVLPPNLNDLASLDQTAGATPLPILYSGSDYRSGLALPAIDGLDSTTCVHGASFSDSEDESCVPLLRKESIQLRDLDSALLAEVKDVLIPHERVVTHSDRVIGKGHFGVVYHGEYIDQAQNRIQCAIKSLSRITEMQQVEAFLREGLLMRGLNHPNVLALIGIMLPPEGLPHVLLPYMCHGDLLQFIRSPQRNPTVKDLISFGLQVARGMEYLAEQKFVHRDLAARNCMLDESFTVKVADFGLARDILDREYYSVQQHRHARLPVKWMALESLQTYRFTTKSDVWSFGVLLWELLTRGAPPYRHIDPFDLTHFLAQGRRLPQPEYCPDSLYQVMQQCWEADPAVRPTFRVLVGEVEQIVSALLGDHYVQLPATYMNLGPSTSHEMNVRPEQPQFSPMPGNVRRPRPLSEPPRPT

As to `Clc1cccc(-n2cc(-c3ccccc3NCc3c[nH]cn3)nn2)c1`, the inhibition in assay [1], in assay [2], in assay [3], in [4], in assay [5] and in [6] was under 30% throughout. Besides, the inhibition in [7], in assay [8], in assay [9], in assay [10], in [11] and in assay [13] was under 30% throughout. Further, the inhibition in assay [14], in assay [15], in assay [17], in assay [18], in assay [19] and in assay [21] was under 30% in each case. The IC50 in assay [12], in [16] and in assay [20] was over 10000 nM throughout.
With `FC(F)(F)c1ccc(-n2cc(-c3ccccc3NCc3ccncc3)nn2)cc1`, the inhibition in assay [1], in assay [2], in assay [3], in assay [4], in assay [5] and in [6] was under 30% each time. Also, the inhibition in assay [7], in assay [8], in assay [9], in [10], in [11] and in assay [13] was under 30% throughout. Moreover, the inhibition in assay [14], in assay [15], in assay [17], in assay [18], in assay [19] and in [21] was under 30% throughout. The IC50 in assay [12] came to 590 nM; in [16], 1920 nM; in assay [20], 660 nM.
Take `CC(C)(C)c1cccc(-n2cc(-c3ccccc3NCc3ccncc3)nn2)c1`: the inhibition in assay [1], in assay [2], in assay [3], in assay [4], in assay [5] and in assay [6] was under 30% in each case. For the same molecule, the inhibition in assay [7], in assay [8], in assay [9], in assay [10], in assay [11] and in assay [13] was under 30% throughout. Further, the inhibition in assay [14], in assay [15], in assay [17], in [18], in assay [19] and in assay [21] was under 30% in each case. In addition, the IC50 was 270 nM in assay [12], 330 nM in assay [16] and 250 nM in assay [20].
On to `Cc1cc(-n2cc(-c3ccccc3NCc3ccncc3)nn2)ccc1C(F)(F)F`, for which the inhibition in assay [1], in [2], in [3], in [4], in assay [5] and in assay [6] was under 30% each time. Also, the inhibition in assay [7], in [8], in [9], in [10], in assay [11] and in assay [13] was under 30% in each case. Moreover, the inhibition in [14], in assay [15], in [17], in assay [18], in assay [19] and in assay [21] was under 30% each time. In addition, the results for the IC50 in assay [12], in assay [16] and in assay [20] were 980 nM, 2020 nM and 860 nM, respectively.
As to `FC(F)(F)c1cccc(-n2cc(-c3ccccc3NCc3ccccn3)nn2)c1`, the inhibition in assay [1], in assay [2], in [3], in assay [4], in assay [5] and in assay [6] was under 30% in each case. In addition, the inhibition in assay [7], in assay [8], in assay [9], in assay [10], in assay [11] and in assay [13] was under 30% each time. Also, the inhibition in assay [14], in [15], in [17], in [18], in assay [19] and in assay [21] was under 30% each time. In addition, the IC50 in assay [12], in assay [16] and in [20] was over 10000 nM throughout.
Consider `Clc1ccc(-n2cc(-c3ccccc3NCc3ccncc3)nn2)cc1Cl`, for which the inhibition in [1], in assay [2], in [3], in assay [4], in assay [5] and in assay [6] was under 30% each time. Also, the inhibition in [7], in assay [8], in [9], in assay [10], in assay [11] and in assay [13] was under 30% each time. For the same molecule, the inhibition in assay [14], in [15], in assay [17], in assay [18], in assay [19] and in assay [21] was under 30% each time. The IC50 in assay [12] is 630 nM; in [16], 1470 nM; in assay [20], 650 nM.
Consider `FC(F)(F)c1cccc(-n2cc(-c3ccccc3NCc3cccnc3)nn2)c1`, for which the inhibition in assay [1], in [2], in assay [3], in assay [4], in assay [5] and in [6] was under 30% each time. Further, the inhibition in assay [7], in assay [8], in assay [9], in assay [10], in [11] and in [13] was under 30% throughout. In addition, the inhibition in assay [14], in assay [15], in [17], in [18], in assay [19] and in assay [21] was under 30% throughout. Also, the IC50 in assay [12], in assay [16] and in assay [20] was over 10000 nM throughout.
With `c1ccc(-c2cn(-c3ccc4ccccc4n3)nn2)c(NCc2ccncc2)c1`, the inhibition in assay [1], in assay [2], in [3], in [4], in assay [5] and in assay [6] was under 30% throughout. The inhibition in [7], in assay [8], in [9], in [10], in [11] and in assay [13] was under 30% in each case. Also, the inhibition in [14], in [15], in assay [17], in assay [18], in assay [19] and in assay [21] was under 30% each time. In addition, the figures for the concentration for half-maximal inhibition (IC50) in [12], in assay [16] and in assay [20] were 770 nM, 1190 nM and 640 nM, respectively.
